Experimental data published in ChEMBL document CHEMBL1153864, “Phase transfer catalyzed synthesis of bis-quinolines: antileishmanial activity in experimental visceral leishmaniasis and in vitro antibacterial evaluation” (Eur J Med Chem, 2009).
In brackets after ≈: the same amount, converted by molar mass. Activity calls are given as the source filed them. The calls are words filed in the database; no cut-off is given here.

Experiments:
Mus musculus [1] = assay: Toxicity in BALB/c mouse assessed as effect on serum glutamate oxaloacetate transaminase levels at 12.5 mg/kg, ip administered two times per week for 4 weeks; format: organism-based; set-up: dose 12.5 mg/kg, route intraperitoneal; conditions: in vivo, 672 h
Procedure, shortened: (§1)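 Normal BALB/c mice were dosed ip twice per week for 4 weeks. Blood was collected one month after treatment, and serum SGPT and SGOT (IU/l) and blood urea (mg/dl) were measured with commercial kits and compared with untreated normal mice.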

Staphylococcus aureus [2] = assay: Antibacterial activity against Staphylococcus aureus ML6 at 10 ug/ml after 24 hrs by agar dilution method; format: functional; conditions: ML6, 24 h
Procedure, shortened: (§2)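 Agar dilution MIC. Compound dissolved in sterile 0.2% DMSO, diluted in distilled water and mixed into molten nutrient agar (pH 7.2–7.4) at 5, 10, 25, 50; plate with 0.2% DMSO as control. Gram-positives grown 18 h in nutrient broth, Gram-negatives in peptone water. Stationary-phase suspension set to 0.5 McFarland, diluted 1:100, spot-inoculated at about 10^5 CFU per loopful. Plates held 24 h at 37 °C (up to 72 h if needed). MIC is the lowest level with no growth.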

Escherichia coli = assay: Antibacterial activity against Escherichia coli ATCC 25938 at 5 ug/ml after 24 hrs by agar dilution method; format: functional, organism-based; procedure, shortened: as §2
Leishmania donovani [3] = assay: Antileishmanial activity against Leishmania donovani MHOM/IN/1983/AG83 promastigotes assessed as induction of membrane blebbing at 11.5 ug/ml after 2 hrs by transmission electron microscopy; format: functional, organism-based
Procedure, shortened: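 Log-phase promastigotes, grown at 22 °C in M199 with 10% FBS, were exposed for 2 h to the compound; controls received 0.1% DMSO alone. Cells were then sectioned, stained on copper grids with uranyl acetate and lead acetate for 10-15 min each, and examined by TEM for ultrastructural changes.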

Proteus mirabilis [4] = assay: Antibacterial activity against Proteus mirabilis 175 at 10 ug/ml after 24 hrs by agar dilution method; format: functional, organism-based; procedure, shortened: as §2
Leishmania donovani [5] = assay: Antileishmanial activity against Leishmania donovani MHOM/IN/1983/AG83 promastigotes after 4 hrs by MTT assay; format: functional, organism-based; conditions: MHOM/IN/1983/AG83, 4 h
Procedure, shortened: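 AG83 promastigotes kept at 22 °C in M199 + 10% FBS. Log-phase cells (2×10^6/ml) exposed 2 h at 22 °C to 1, 3, 5, 7, 10, 15 compound; DMSO at 0.1% final. Cells washed with PBS, incubated 4 h at 22 °C with MTT (2 mg/ml). Formazan dissolved in DMSO and read at 570 nm; % lysis computed, IC50 by linear regression.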

[6] = Down regulation of IL6 release Leishmania donovani MHOM/IN/1983/AG83 infected interferon gamma-stimulated golden Syrian hamster peritoneal macrophages; format: functional, cell-based; conditions: Mesocricetus auratus; Macrophage
Shigella dysenteriae [7] = assay: Antibacterial activity against Shigella dysenteriae 7 NCTC 519/66 at 25 ug/ml after 24 hrs by agar dilution method; format: functional; conditions: 7 NCTC 519/66, 24 h
Bacillus licheniformis [8] = assay: Antibacterial activity against […] Bacillus licheniformis NCTC 10341 at 10 ug/ml after 24 hrs by agar dilution method; format: functional, organism-based; procedure, shortened: as §2
Proteus mirabilis [9] = assay: Antibacterial activity against Proteus mirabilis 175 at 25 ug/ml after 24 hrs by agar dilution method; format: functional, organism-based; procedure, shortened: as §2
Mus musculus [10] = assay: Toxicity in BALB/c mouse assessed as effect on serum glutamate pyruvate transaminase levels at 5.5 mg/kg, ip administered two times per week for 4 weeks; format: organism-based; set-up: dose 5.5 mg/kg, route intraperitoneal; conditions: in vivo, 672 h; procedure, shortened: as §1
Bacillus licheniformis [11] = assay: Antibacterial activity against […] Bacillus licheniformis NCTC 10341 at 50 ug/ml after 24 hrs by agar dilution method; format: functional; conditions: NCTC 10341, 24 h; procedure, shortened: as §2
Leishmania donovani [12] = assay: Antileishmanial activity against Leishmania donovani MHOM/IN/1983/AG83 promastigotes assessed as induction of chromatin condensation at 2 ug/ml after 2 hrs by transmission electron microscopy; format: functional, organism-based
[13] = Down regulation of IL6 release Leishmania donovani MHOM/IN/1983/AG83 infected bacterial liposaccharide-stimulated golden Syrian hamster peritoneal macrophages; format: functional, cell-based; conditions: Mesocricetus auratus; Macrophage
Pseudomonas aeruginosa = assay: Antibacterial activity against Pseudomonas aeruginosa ATCC 27853 at 25 ug/ml after 24 hrs by agar dilution method; format: functional; conditions: ATCC 27853, 24 h; procedure, shortened: as §2
Staphylococcus aureus [14] = assay: Antibacterial activity against Staphylococcus aureus ML145 at 10 ug/ml after 24 hrs by agar dilution method; format: functional; conditions: ML145, 24 h; procedure, shortened: as §2
Shigella dysenteriae [15] = assay: Antibacterial activity against Shigella dysenteriae 6 NCTC 100/54 at 25 ug/ml after 24 hrs by agar dilution method; format: functional, organism-based
Vibrio cholerae [16] = assay: Antibacterial activity against Vibrio cholerae 569B after 24 hrs by agar dilution method; format: functional
Salmonella typhimurium [17] = assay: Antibacterial activity against Salmonella Typhimurium NCTC 74 at 10 ug/ml after 24 hrs by agar dilution method; format: functional, organism-based; conditions: Salmonella enterica subsp. enterica serovar Typhimurium; procedure, shortened: as §2
Vibrio cholerae [18] = assay: Antibacterial activity against Vibrio cholerae 582 at 25 ug/ml after 24 hrs by agar dilution method; format: functional; conditions: Vibrio cholerae, 582, 24 h
Vibrio cholerae [19] = assay: Antibacterial activity against Vibrio cholerae 582 at 10 ug/ml after 24 hrs by agar dilution method; format: functional; conditions: Vibrio cholerae, 582, 24 h
Salmonella typhimurium [20] = assay: Antibacterial activity against Salmonella Typhimurium NCTC 74 at 25 ug/ml after 24 hrs by agar dilution method; format: functional, organism-based; conditions: Salmonella enterica subsp. enterica serovar Typhimurium; procedure, shortened: as §2
Shigella dysenteriae [21] = assay: Antibacterial activity against Shigella dysenteriae 6 NCTC 100/54 at 10 ug/ml after 24 hrs by agar dilution method; format: functional, organism-based
Staphylococcus aureus [22] = assay: Antibacterial activity against Staphylococcus aureus ML6 ug/ml after 24 hrs by agar dilution method; format: functional; conditions: ML6, 24 h; procedure, shortened: as §2
Vibrio cholerae [23] = assay: Antibacterial activity against Vibrio cholerae 582 at 50 ug/ml after 24 hrs by agar dilution method; format: functional; conditions: Vibrio cholerae, 582, 24 h
Shigella dysenteriae [24] = assay: Antibacterial activity against Shigella dysenteriae 6 NCTC 100/54 after 24 hrs by agar dilution method; format: functional; conditions: 6 NCTC 100/54, 24 h
Shigella dysenteriae [25] = assay: Antibacterial activity against Shigella dysenteriae 6 NCTC 100/54 at 50 ug/ml after 24 hrs by agar dilution method; format: functional; conditions: 6 NCTC 100/54, 24 h
Bacillus licheniformis [26] = assay: Antibacterial activity against […] Bacillus licheniformis NCTC 10341 at 5 ug/ml after 24 hrs by agar dilution method; format: functional, organism-based; procedure, shortened: as §2

## Clc1ccc(OCOc2ccc(Cl)c3cccnc23)c2ncccc12
Mus musculus [1]
  Activity: Non-toxic
Staphylococcus aureus [2]
  inhibition at 10 µg/mL: 100%
Escherichia coli
  Activity: inactive
Leishmania donovani [3]
  Activity: Active
Proteus mirabilis [4]
  Activity: inactive
Leishmania donovani [5]
  IC50: 2 mg/L (≈ 5.39 µM)
[6]
  Activity: Active
Shigella dysenteriae [7]
  inhibition at 25 µg/mL: 100%
Bacillus licheniformis [8]
  Activity: inactive
Proteus mirabilis [9]
  Activity: inactive
Mus musculus [10]
  Activity: Non-toxic
Bacillus licheniformis [11]
  inhibition at 50 µg/mL: 100%
Leishmania donovani [12]
  Activity: Active
[13]
  Activity: Active
Pseudomonas aeruginosa
  inhibition at 25 µg/mL: 100%
Staphylococcus aureus [14]
  inhibition at 10 µg/mL: 100%
Shigella dysenteriae [15]
  Activity: inactive
Vibrio cholerae [16]
  MIC: 25 mg/L (≈ 67.3 µM)
Salmonella typhimurium [17]
  Activity: inactive
Vibrio cholerae [18]
  inhibition at 25 µg/mL: 100%
Vibrio cholerae [19]
  inhibition at 10 µg/mL: 100%
Salmonella typhimurium [20]
  Activity: inactive
Shigella dysenteriae [21]
  Activity: inactive
Staphylococcus aureus [22]
  MIC: 10 mg/L (≈ 26.9 µM)
Vibrio cholerae [23]
  inhibition at 50 µg/mL: 100%
Shigella dysenteriae [24]
  MIC: 50 mg/L (≈ 135 µM)
Shigella dysenteriae [25]
  inhibition at 50 µg/mL: 100%
Bacillus licheniformis [26]
  Activity: inactive
